Compound activity (PubChem)
Most compounds without a hit are left out; they make up all but 1.5% or so of the library.
HNF4A DNA FP: change in binding of human HNF4 alpha to DNA; P41235; HNF4a-FITC DNA binding, fluorescence polarization, 1 h; activity change, % at 10 µM; 0.3% of 360,000 active; in the data active = activity change above about 30%, passing the limit was not always enough
aDG glyco up: increases alpha dystroglycan glycosylation; activation, % at 10 µM; Pro5-aDG cells, alpha-DG glycosylation AlphaScreen (IIH6); 0% Pro5, 100% B10-LARGE cell signal; 0.22% of 360,000 active;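 active = activation of at least 8% versus controls, or a plate z-score of at least 8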;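 also: Pro5 are CHO cells carrying HIG-tagged alpha-DG that lacks glycosylation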
CSN inh: inhibitors of human CSN-mediated cullin deneddylation; Purified CSN, SCF-Nedd8-OG deneddylation, fluorescence polarization; 0.38% of 360,000 active; inhibition, % at 12.5 µM; Q92905;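 active = pattern-corrected inhibition above about 35%, with an unprinted fluorescence ratio check between 0.5 and 1.5, limit read from the data, passing the limit was not always enough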
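assay system = purified human Csn5 enzyme expressed in HEK293T cells | amount = 0.24 nM enzyme | buffer or medium = Tris/NaCl/DTT buffer, pH 7.5 | reagent = 10 nM SCFSkp2-Nedd8OG | compound = one concentration, 12.5 µM, 0.25% DMSO | times = 90 min reaction at room temperature | signal = FP | read-out basis = % inhibition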
Rev-erbA mod: modulates human Rev-erb alpha binding to DNA. P20393. Rev-erbα–FITC-DNA binding, fluorescence polarization, 90 min. activity, % at 10 µM. 0.79% of 370,000 active. AID 1259318;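 active = activity above about 14%, limit read from the data; passing the limit was not always enough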
Target sequence (P20393 whole entry, looked up): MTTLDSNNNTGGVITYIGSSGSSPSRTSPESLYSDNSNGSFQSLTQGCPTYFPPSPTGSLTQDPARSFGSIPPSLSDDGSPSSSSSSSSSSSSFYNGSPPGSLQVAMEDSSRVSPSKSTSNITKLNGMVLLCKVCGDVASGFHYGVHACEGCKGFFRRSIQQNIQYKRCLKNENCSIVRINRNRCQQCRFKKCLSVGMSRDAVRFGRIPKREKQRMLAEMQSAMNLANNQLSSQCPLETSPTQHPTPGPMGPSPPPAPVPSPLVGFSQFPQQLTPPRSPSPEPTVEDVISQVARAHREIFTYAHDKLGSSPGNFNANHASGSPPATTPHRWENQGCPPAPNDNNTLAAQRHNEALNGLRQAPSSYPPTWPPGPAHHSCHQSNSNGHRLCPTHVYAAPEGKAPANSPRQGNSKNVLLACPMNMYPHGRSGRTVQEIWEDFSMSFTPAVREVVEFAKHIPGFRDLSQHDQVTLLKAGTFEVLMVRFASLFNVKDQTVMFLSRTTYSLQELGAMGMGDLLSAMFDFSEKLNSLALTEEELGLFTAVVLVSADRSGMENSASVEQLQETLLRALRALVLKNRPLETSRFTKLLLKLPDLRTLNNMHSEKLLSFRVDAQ
Numbers stand for hits; i = inactive; nt = no result given.

SMILES	HNF4A DNA FP	aDG glyco up	CSN inh	Rev-erbA mod
CCOC(=O)c1nn(-c2ccc(C)cc2)c(=O)cc1OCC(=O)Nc1cc(C)ccc1OC	i	i	i	i
Cc1cc(=O)oc2cc(OCC(=O)N3CCN(C(=O)C4COc5ccccc5O4)CC3)ccc12 (stereo not drawn)	i	i	i	i
CCOc1ccc(OCc2ccc(C(=O)N3CCCCC3)o2)cc1	36.1	i	i	i
O=C(O)CSc1nc2ccc(Br)cc2[nH]1	i	i	70	i
Oc1ccc(Cl)cc1N=Cc1sc2ccccc2c1Cl	i	i	i	i
CCOC(=O)c1c(NC(=S)Nc2ccccc2)sc2c1CCN(CC)C2	43.6	i	i	i
O=C(NCCCCCCCN1CCCCCCC1)C(C1CCCCC1)C1CCCCC1	i	i	55	i
CCN1C(=O)/C(=C/C=C2/CCCN2C)OC1=S	88.3	i	i	i
COc1ccc2c(c1)CCC1C2=NN(/C(C)=C/C(C)=O)C1c1cccc(F)c1 (stereo not drawn)	76	i	i	i
O=C(Nc1cccnc1)c1ccc([N+](=O)[O-])s1	i	9.7	i	i
Nn1c(SCC(=O)Nc2c(F)cc(F)cc2Br)nnc1C1CCCCC1	i	i	108	i
Cc1c(CCOC(=O)C23CC4(C)CC(C)(CC(C)(C4)C2)C3)sc[n+]1CC(=O)c1ccccc1	80.9	i	i	i
CN1CCN(c2ccc(CNC(=O)c3ccc4c(c3)OCCO4)cc2)CC1	i	i	36	i
COC(=O)C1=C(O)/C(=C\c2ccc(CNC(=O)C(=O)Nc3ccc(C)cc3)o2)N=C1C	i	i	36	i
Cc1cc(NS(=O)(=O)C2CCN(C(=O)Cc3ccc(Cl)c(Cl)c3)CC2)no1	nt	nt	nt	i
Cc1ccc(CCNC(=O)CCNS(=O)(=O)c2ccc3c(c2)oc(=O)n3C)cc1	i	i	i	i
Cc1cc(NN=Cc2ccccn2)nc2ccccc12	nt	nt	nt	i
COC(=O)c1sc(NC(=O)c2ccco2)c(C#N)c1C	i	i	i	i
COc1ccccc1Nc1nc(-c2ccccc2O)nc2ccccc12	i	i	i	i
CCN1CCCCC(NC(C)=O)C1=O (stereo not drawn)	nt	nt	nt	i
O=C(CN1C(=O)NC2(CCCC2)C1=O)Nc1ccc(Cl)c(C(F)(F)F)c1	i	i	i	i
COc1ccc2nc(N=Nc3ccc(N(C)C)cc3)sc2c1	i	i	i	i
CCOC(=O)CCn1nc(-c2ccc(Cl)cc2)cc1N	i	i	i	i
COc1ccc2c(c1)CC/C(=C\Nc1ccc3c(c1)OCO3)C2=O	45.4	i	i	i
O=C1CCCCC1Sc1nnc(Nc2ccccc2)s1 (stereo not drawn)	i	i	45	i
SMILES	HNF4A DNA FP	aDG glyco up	CSN inh	Rev-erbA mod
Fc1ccc2c(c1)C(c1ccc(N3CCOCC3)cc1)=NNC(c1cccs1)=N2	i	i	i	nt
NC(=O)c1c(N)[nH]c(C(=O)c2ccccc2)c1-c1ccccc1Br	i	i	108	i
NC(=O)C1CSSCCC(=O)NC(CCCCN=C(N)N)C(=O)NCC(=O)NC(CC(=O)O)C(=O)NC(Cc2c[nH]c3ccccc23)C(=O)N2CCCC2C(=O)N1 (stereo not drawn)	nt	nt	nt	i
OC[C@@H](O)[C@H](O)[C@@H](O)[C@H](O)CO	nt	nt	nt	i
OC(COc1ccccc1)CN1CCCCC1 (stereo not drawn)	i	i	i	i
COc1ccc(-c2csc(-n3ncc(-c4ccccn4)c3N)n2)cc1	27.7	i	i	i
CCOC(=O)C1=C(O)/C(=C\c2ccc(CNS(=O)(=O)c3ccc(Br)cc3)o2)N=C1C	i	i	52	i
CCCCCCCCN1C(=O)[C@@H](CC(=O)NCc2cccs2)C[C@@]2(C(=O)OC)C1=C[C@H](COCc1ccccc1)O[C@@H]2C	nt	nt	nt	i
O=c1nc(Nc2ccccc2)sc2ccc([N+](=O)[O-])cc12	i	i	43	i
CC(=O)N1N=C2c3ccccc3CCC2C1c1ccc(F)cc1 (stereo not drawn)	i	i	i	i
CC(C)NC(=S)N/N=C/c1sc(N2CCCCC2)nc1-c1cccs1	40.9	i	i	i
COC(=O)CSc1nnc(-c2ccc(NS(=O)(=O)c3ccc(C)c(C)c3)cc2)o1	nt	nt	nt	i
Nc1nc(COC(=O)c2ccco2)nc(Nc2ccccc2)n1	i	i	i	i
COc1ccc(Oc2c(OC)cc(NCc3ccc(CN)cc3)c3ncccc23)cc1	i	i	42	i
CCOC(=O)Cn1cc(CN2C(C(=O)OC)CN(Cc3ccccc3)CCS2(=O)=O)nn1 (stereo not drawn)	nt	nt	nt	i
COc1ccc(C[N+]2=C(N)NC3=C4CCCCC4n4c(=O)n(-c5ccccc5)c(=O)n4C3C2)c(OC)c1 (stereo not drawn)	nt	nt	nt	i
N#Cc1cccc(Cn2ccc3ccc(-c4ccc5ccn(Cc6ccccc6)c5c4)cc32)c1	nt	nt	nt	i
Cc1cccc(NC(=O)c2ccc(NCCc3ccccc3)c([N+](=O)[O-])c2)c1	i	i	89.4	i
COC(=O)/C(C#N)=C/c1ccc(OC(=O)c2ccccn2)cc1	44.7	i	i	i
NS(=O)(=O)c1ccc(NC(=O)COC(=O)/C=C/c2ccc([N+](=O)[O-])cc2)cc1	i	i	i	i
Cc1ccccc1C(=O)Oc1cccc(Nc2ncnc3ccccc23)c1	i	6.3	i	i
S=C1Cc2ccccc2N1	i	i	39	i
O=C(NCCc1ccccc1)OCc1cn(Cc2ccccc2F)nn1	nt	nt	nt	i
O=C(COC(=O)C1CC2C=CC1C2)NCc1ccco1 (stereo not drawn)	i	i	35	i
CCOC(=O)C1CCN(c2ncnc3c2cnn3C)CC1	100.9	i	i	nt
SMILES	HNF4A DNA FP	aDG glyco up	CSN inh	Rev-erbA mod
COc1ccc(S(=O)(=O)N(C(=O)C(C)C)c2ccc3oc(=O)sc3c2)cc1	i	i	i	i
CCOC(=O)CCC(=O)Nc1ccc([N+](=O)[O-])cc1C	29.9	i	i	i
Fc1ccc2nc(Nc3nc4cc5c(cc4s3)OCO5)sc2c1	i	i	i	i
CCNC(=O)CSC1=N/C(=C\c2ccc(O)c(OCC)c2)C(=O)N1c1ccc(OC(F)F)cc1	89.7	i	46.8	i
CC(C)CNS(=O)(=O)CC1NCc2cc3c(cc21)OCO3 (stereo not drawn)	nt	nt	nt	i
CCCCC[n+]1ccn(C2=C([O-])c3ccccc3C(=O)/C2=N\S(=O)(=O)c2ccc(Br)cc2)c1	i	5.8	i	i
CCOC(=O)C1=C(c2ccccc2)N=c2s/c(=C\c3ccco3)c(=O)n2C1c1cccs1 (stereo not drawn)	i	i	37.8	i
CC(=O)c1sc(N/N=C\c2c(O)ccc3ccccc23)nc1C	83.2	i	i	i
O=C1/C(=C/Nc2ccc3c(c2)OCO3)CCc2ccccc21	49.3	i	i	i
CN(C)c1ccc2nc3ccc(=[N+](C)C)cc-3sc2c1	i	47	i	i
CC(=O)C1(C(=O)NCc2ccccc2)CC(c2ccccc2C(F)(F)F)=NO1 (stereo not drawn)	nt	nt	nt	i
Brc1ccc2c(c1)C(c1ccc(N3CCOCC3)cc1)=NNC(c1cccs1)=N2	37	i	i	i
COc1ccc(Nc2cc(C)nc3ccc(C)cc23)cc1	i	i	i	i
